In article PMC5912934 (ChemMedChem, 2017):

What was measured:
female nude mice = assay: Maximum tolerated dose assay; type: in vivo
[1] = Aqueous benchtop stability in phosphate buffer; type: physicochemical; conditions: 25 μg/mL, pH 5.0, 7.0 and 7.5, room temperature, up to 24 hours
How it was run: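 Test compound at 1 mg/mL in anhydrous DMSO (stock) was spiked into phosphate buffer at 25 μg/mL, at pH 5.0, 7.0 and 7.5, and stirred at room temperature. Aliquots were taken at 0, 0.25, 0.5, 1, 4, 8 and 24 h and checked by TLC against a verified standard. Aliquots were then extracted twice with chloroform, and the residue was examined by 1H NMR to confirm the TLC findings.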

[2] = Aqueous benchtop stability at CCPC; type: physicochemical; conditions: LC/MS; for deviation of recovered from expected concentration in aqueous solution: 5-500 ng/mL in 1:1 acetonitrile/Millipore H2O
How it was run: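 Prodrug and its parent were spiked at 5, 12.5, 25, 50, 125, 250 and 500 ng/mL into 1:1 acetonitrile/Millipore water. Both analytes were measured by LC/MS. Concentrations were quantified against a previously constructed calibration curve at the same concentrations.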

Mouse plasma stability = type: in vitro ADME
How it was run: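 Mouse plasma was spiked with 500 ng/mL prodrug and assayed for both prodrug and parent at 0, 5, 15, 30, 45, 60 and 90 min. Conversion was expressed as analyte counts to avoid differences between the two standard curves.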

[3] = Mouse model pharmacokinetic study; conditions: in vivo, 10 mg/kg
How it was run: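 Mouse plasma was analysed by a validated LC/MS/MS assay. Proteins were precipitated with an equal volume of acetonitrile after adding an internal standard (a related analogue, final 1000 ng/mL), then vortexed 10 min and centrifuged at 14,000 rpm. Standard ranges were 1–1,000 ng/mL for parent and 10–10,000 ng/mL for prodrug. Separation used a C18 column with a 0.1% formic acid/acetonitrile gradient at 1 mL/min. Detection was positive electrospray on a triple quadrupole.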

Stability in human serum = type: in vitro ADME; conditions: pooled human serum, up to 24 hours
How it was run: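 The test compound came from a 1 mg/mL anhydrous DMSO stock and was incubated in pooled human serum […]. It followed the same workflow as the buffer test. Timed aliquots were taken up to 24 h and compared by TLC against a verified standard. Aliquots were then extracted with two chloroform portions, the solvent was removed, and the residue was analysed by 1H NMR to verify TLC.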

γ-H2Ax in MOLM-14 cells = assay: Gamma-H2Ax DNA damage assay in MOLM-14 cells; type: cell-based, human; conditions: MOLM-14 cells grown in 0.5 and 4 μM for 24 hours
How it was run: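 MOLM-14 cells were seeded the evening before at 1×10^5 cells/mL in RPMI 1640/10% FBS. Controls were DMSO and 6.0 Gy gamma irradiation (collected after 1 h); treated cells were collected after 24 h. Cells were washed in PBS/2% serum, cytospun at 1.5×10^5 cells/slide, fixed 15 min in 4% PFA, permeabilised (Triton X-100 buffer), and blocked overnight in 10% FBS/PBS/0.1% Triton. Staining used anti-γ-H2Ax plus DyLight anti-mouse secondary with DAPI mount; slides were examined by fluorescence microscopy.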

[4] = test system: various cancer cell lines; assay: Cancer cell line screening, all cell lines together; type: cell-based, human; conditions: for IC50: Homo sapiens, read-out: IC50 in cancer cell lines, lowest value
HeLa cells = conditions: read-out: IC50 against HeLa cells; cited from earlier work
[5] = test system: A549 adenocarcinomic human alveolar basal epithelial cells; assay: IC50 proliferation assay; type: cell-based; conditions: A549, 72 h, read-out: A549 cancer cell line activity (IC50)
How it was run: (§1)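 Cells were grown at 37 °C in 5% CO2 in RPMI 1640 or DMEM with 10% heat-inactivated FBS and 1% glutamine, then seeded in 96-well plates the afternoon before treatment. About 18 h later, the test compound was semi-serially diluted in DMSO, then in growth medium, and added. After 72 h, WST-1 was added and plates were read after a further 4 h at 37 °C. Assays were run in triplicate.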

[6] = test system: MOLM-14 acute monocytic leukemia cells; assay: IC50 proliferation assay; type: cell-based; conditions: Homo sapiens, MOLM-14, 72 h, read-out: MOLM14 cancer cell line activity (IC50)
How it was run: as §1

Row | SMILES | aqueous stability in phosphate buffer [1] | deviation of recovered from expected concentration in aqueous solution [2] [%] | stability in human serum (Stability in human serum) | IC50 [4] [µM] | IC50 (HeLa cells) [µM] | further results
1 | Cc1ccc(S(=O)(=O)n2cc(I)c3nc(Cl)nc(Cl)c32)cc1 [Compound 9, 2,4-Dichloro-7-iodo-5-tosyl-pyrrolo[3,2-d]pyrimidine] | stable | 15.8 |  |  |  | increase in maximum tolerated dose compared to parent compound 7 (female nude mice; fold, versus 7): four-fold; hydrolysis of 9 to 7 in aqueous solution ([2]; 1:1 acetonitrile/Millipore H2O): no observed hydrolysis; time to undetectable in biological media (Mouse plasma stability; biological media (Figure 4, mouse plasma)): ≤ 1 hour; conversion of 9 to 7 in mouse plasma (Mouse plasma stability; mouse plasma spiked with 500 ng/mL, 0-90 minutes): Significant conversion
2 | Clc1nc(Cl)c2[nH]cc(I)c2n1 [Compound 7, 2,4-Dichloro-7-iodo-5H-pyrrolo[3,2-d]pyrimidine] | stable | ≤ 5.7 | stable | ≥ 0.014 |  | time to little to no detection of the compound in mouse plasma [3]: ≤ 70 min; deviation in plasma over the time frame investigated (Mouse plasma stability; mouse plasma, 0-90 minutes): 5.7%; stability in plasma (Mouse plasma stability; mouse plasma, time frame investigated (0-90 minutes)): excellent stability; DNA damage (γ-H2Ax staining) (γ-H2Ax in MOLM-14 cells): significant DNA damage
3 | Clc1nc(Cl)c2c(n1)c(I)cn2COCc1ccccc1 [Compound 8, 5-((Benzyloxy)methyl)-2,4-dichloro-7-iodo-pyrrolo[3,2-d]pyrimidine] |  |  |  |  |  | decrease of activity compared to the parent ([4]; fold, versus parent 7, Table 1 cell lines): ten-fold
4 | Clc1nc(Cl)c2[nH]cc(Br)c2n1 [Compound 6, 7-Bromo-2,4-dichloro-5H-pyrrolo[3,2-d]pyrimidine] | stable |  | stable | ≥ 0.014 | 0.92 ± 0.04 | toxicity relative to 7 (female nude mice; female, nude, mouse, in vivo): 2 fold
5 | Clc1nc(Cl)c2[nH]ccc2n1 [Compound 5, 2,4-Dichloro-5H-pyrrolo[3,2-d]pyrimidine] |  |  |  | ≥ 0.014 | 19 ± 3 | IC50 [5]: 14.5 ± 3.5 µM; IC50 [6]: 9.5 ± 3.1 µM
